ChEMBL document CHEMBL4382192, “Discovery of a potent dual ALK and EGFR T790M inhibitor” (Eur J Med Chem, 2017)

How the values were obtained:
[1] = test system: Tyrosine-protein kinase ABL1 (Homo sapiens), P00519 [H396P]; assay: Binding affinity to human non-phosphorylated ABL1 H396P mutant (S229 to K512 residues) expressed in mammalian expression system assessed as residual binding level at 1 uM by Kinomescan method relative to control
Method in brief: (§1)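 Kinome-wide selectivity panel run by the KINOMEscan method, with the test compound at a single concentration of 1 μM. Wild-type and mutant kinases were profiled in the same screen.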

[2] = target: Atypical kinase COQ8B, mitochondrial (Homo sapiens) (UniProt Q96D53); assay: Binding affinity to wild-type human full length ADCK4 (M1 to S544 residues) expressed in bacterial expression system assessed as residual binding level at 1 uM by Kinomescan method relative to control
[3] = target: Tyrosine-protein kinase Srms (Homo sapiens) (UniProt Q9H3Y6); assay: Binding affinity to wild-type human partial length SRMS (L208 to P488 residues) expressed in mammalian expression system assessed as residual binding level at 1 uM by Kinomescan method relative to control
[4] = target: Phosphatidylinositol 4,5-bisphosphate 3-kinase catalytic subunit alpha isoform (Homo sapiens) (UniProt P42336); assay: Binding affinity to wild-type human partial length PIK3CA (R108 to N1068 residues) expressed in mammalian expression system assessed as residual binding level at 1 uM by Kinomescan method relative to control
[5] = target: Mitogen-activated protein kinase kinase kinase 10 (Homo sapiens) (UniProt Q02779); assay: Binding affinity to wild-type human partial length MLK2 (V52 to W380 residues) expressed in bacterial expression system assessed as residual binding level at 1 uM by Kinomescan method relative to control
[6] = target: Serine/threonine-protein kinase DCLK3 (Homo sapiens) (UniProt Q9C098); assay: Binding affinity to wild-type human partial length DCAMKL3 (E140 to V628 residues) expressed in bacterial expression system assessed as residual binding level at 1 uM by Kinomescan method relative to control
[7] = target: Inhibitor of nuclear factor kappa-B kinase subunit epsilon (Homo sapiens) (UniProt Q14164); assay: Binding affinity to wild-type human full length IKK-epsilon (M1 to V716 residues) expressed in mammalian expression system assessed as residual binding level at 1 uM by Kinomescan method relative to control
Method in brief: (§2)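 Single-point kinome-wide KINOMEscan binding panel, test compound at 1 μM, run by the provider's standard protocol.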

[8] = target: SRSF protein kinase 3 (Homo sapiens) (UniProt Q9UPE1); assay: Binding affinity to wild-type human partial length SRPK3 (P41 to P567 residues) expressed in bacterial expression system assessed as residual binding level at 1 uM by Kinomescan method relative to control
[9] = target: Mitogen-activated protein kinase kinase kinase 13 (Homo sapiens) (UniProt O43283); assay: Binding affinity to wild-type human full length LZK (M1 to W966 residues) expressed in mammalian expression system assessed as residual binding level at 1 uM by Kinomescan method relative to control; method in brief: as §2
[10] = test system: Tyrosine-protein kinase ABL1 (Homo sapiens), P00519 [F317I]; assay: Binding affinity to human phosphorylated ABL1 F317I mutant (S229 to K512 residues) expressed in mammalian expression system assessed as residual binding level at 1 uM by Kinomescan method relative to control; method in brief: as §1
[11] = target: Homeodomain-interacting protein kinase 4 (Homo sapiens) (UniProt Q8NE63); assay: Binding affinity to wild-type human partial length HIPK4 (M1 to V384 residues) expressed in bacterial expression system assessed as residual binding level at 1 uM by Kinomescan method relative to control
[12] = target: Platelet-derived growth factor receptor beta (Homo sapiens) (UniProt P09619); assay: Binding affinity to wild-type human partial length PDGFRB (V582 to Y1009 residues) expressed in bacterial expression system assessed as residual binding level at 1 uM by Kinomescan method relative to control
[13] = target: Myosin light chain kinase (Homo sapiens) (UniProt Q32MK0); assay: Binding affinity to wild-type human partial length MLCK (D488 to K800 residues) expressed in bacterial expression system assessed as residual binding level at 1 uM by Kinomescan method relative to control
[14] = target: High affinity nerve growth factor receptor (Homo sapiens) (UniProt P04629); assay: Binding affinity to wild-type human partial length TRKA (G475 to G790 residues) expressed in mammalian expression system assessed as residual binding level at 1 uM by Kinomescan method relative to control
[15] = target: Inhibitor of nuclear factor kappa-B kinase subunit alpha (Homo sapiens) (UniProt O15111); assay: Binding affinity to wild-type human full length IKK-alpha (M1 to E745 residues) expressed in mammalian expression system assessed as residual binding level at 1 uM by Kinomescan method relative to control; method in brief: as §2
[16] = target: Glycogen synthase kinase-3 beta (Homo sapiens) (UniProt P49841); assay: Binding affinity to wild-type human full length GSK3B (M1 to T433 residues) expressed in mammalian expression system assessed as residual binding level at 1 uM by Kinomescan method relative to control; method in brief: as §2
[17] = target: Angiopoietin-1 receptor (Homo sapiens) (UniProt Q02763); assay: Binding affinity to wild-type human partial length TIE2 (N804 to T1112 residues) expressed in bacterial expression system assessed as residual binding level at 1 uM by Kinomescan method relative to control
[18] = target: Phosphatidylinositol 4-kinase beta (Homo sapiens) (UniProt Q9UBF8); assay: Binding affinity to wild-type human full length PIK4CB (M1 to M828 residues) expressed in mammalian expression system assessed as residual binding level at 1 uM by Kinomescan method relative to control; method in brief: as §2
[19] = target: Calcium/calmodulin-dependent protein kinase kinase 2 (Homo sapiens) (UniProt Q96RR4); assay: Binding affinity to wild-type human partial length CAMKK2 (D65 to V471 residues) expressed in bacterial expression system assessed as residual binding level at 1 uM by Kinomescan method relative to control
CYP2C19 = CYP2C19 (Homo sapiens, UniProt P33261); assay: Residual activity of CYP2C19 in human liver microsomes at 10 uM using S-mephenytoin 4-hydroxylase as substrate preincubated for 5 mins followed by NADPH addition measured after 15 mins by LC/MS/MS analysis relative to control; conditions: probe S-mephenytoin (4-hydroxylation)
[20] = target: RAC-alpha serine/threonine-protein kinase (Homo sapiens) (UniProt P31749); assay: Binding affinity to wild-type human partial length AKT1 expressed in bacterial expression system assessed as residual binding level at 1 uM by Kinomescan method relative to control
[21] = target: Serine/threonine-protein kinase NIM1 (Homo sapiens) (UniProt Q8IY84); assay: Binding affinity to wild-type human partial length NIM1 (Q44 to N355 residues) expressed in mammalian expression system assessed as residual binding level at 1 uM by Kinomescan method relative to control
[22] = target: Calcium/calmodulin-dependent protein kinase type II subunit delta (Homo sapiens) (UniProt Q13557); assay: Binding affinity to wild-type human partial length CAMK2D (M1 to E329 residues) expressed in bacterial expression system assessed as residual binding level at 1 uM by Kinomescan method relative to control

Mitogen-activated protein kinase kinase kinase 13 (Homo sapiens), sequence (O43283 whole entry, the tested form may be a part): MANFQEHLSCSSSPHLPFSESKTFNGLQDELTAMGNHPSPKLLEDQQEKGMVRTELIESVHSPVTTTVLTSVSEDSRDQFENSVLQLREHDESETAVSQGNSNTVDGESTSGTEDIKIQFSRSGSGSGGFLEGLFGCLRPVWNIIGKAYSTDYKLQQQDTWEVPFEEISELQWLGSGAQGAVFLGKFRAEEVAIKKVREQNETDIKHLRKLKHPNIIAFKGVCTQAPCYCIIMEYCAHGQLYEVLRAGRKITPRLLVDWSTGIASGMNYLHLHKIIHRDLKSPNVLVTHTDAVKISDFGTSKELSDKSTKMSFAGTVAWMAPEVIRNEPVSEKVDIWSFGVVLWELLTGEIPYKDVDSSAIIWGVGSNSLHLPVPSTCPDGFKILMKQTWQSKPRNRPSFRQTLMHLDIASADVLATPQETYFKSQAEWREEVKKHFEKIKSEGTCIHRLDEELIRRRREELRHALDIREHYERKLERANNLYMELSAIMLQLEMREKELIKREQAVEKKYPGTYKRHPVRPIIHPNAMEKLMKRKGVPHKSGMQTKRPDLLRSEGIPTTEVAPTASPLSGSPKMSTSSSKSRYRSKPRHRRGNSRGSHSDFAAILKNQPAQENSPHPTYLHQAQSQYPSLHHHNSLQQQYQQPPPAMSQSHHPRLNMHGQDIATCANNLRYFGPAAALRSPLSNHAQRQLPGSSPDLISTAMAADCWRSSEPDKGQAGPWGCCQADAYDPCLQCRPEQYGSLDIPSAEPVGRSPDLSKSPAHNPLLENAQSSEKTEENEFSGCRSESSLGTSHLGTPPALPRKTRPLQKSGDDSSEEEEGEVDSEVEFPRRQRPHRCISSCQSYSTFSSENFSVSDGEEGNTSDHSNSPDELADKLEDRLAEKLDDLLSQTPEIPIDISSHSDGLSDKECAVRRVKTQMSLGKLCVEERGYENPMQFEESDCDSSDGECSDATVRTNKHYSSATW
Serine/threonine-protein kinase DCLK3 (Homo sapiens), sequence (Q9C098 whole entry, the tested form may be a part): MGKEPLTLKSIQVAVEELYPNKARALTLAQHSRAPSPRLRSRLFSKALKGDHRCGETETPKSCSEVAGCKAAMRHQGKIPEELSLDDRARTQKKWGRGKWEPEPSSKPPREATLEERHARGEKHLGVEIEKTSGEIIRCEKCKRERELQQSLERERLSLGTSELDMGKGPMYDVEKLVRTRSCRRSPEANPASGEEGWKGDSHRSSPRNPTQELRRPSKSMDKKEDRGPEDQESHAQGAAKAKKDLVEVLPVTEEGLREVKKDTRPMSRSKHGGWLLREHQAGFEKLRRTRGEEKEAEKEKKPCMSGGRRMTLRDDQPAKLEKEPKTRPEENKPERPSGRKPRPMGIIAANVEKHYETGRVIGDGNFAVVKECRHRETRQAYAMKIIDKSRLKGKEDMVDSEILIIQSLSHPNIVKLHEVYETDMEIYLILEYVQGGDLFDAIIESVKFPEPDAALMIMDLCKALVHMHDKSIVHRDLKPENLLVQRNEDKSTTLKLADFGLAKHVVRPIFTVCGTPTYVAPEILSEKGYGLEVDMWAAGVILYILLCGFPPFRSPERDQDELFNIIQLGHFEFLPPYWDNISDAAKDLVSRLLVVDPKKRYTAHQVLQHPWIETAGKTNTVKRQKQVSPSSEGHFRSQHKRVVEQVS
High affinity nerve growth factor receptor (Homo sapiens), sequence (P04629 33-796 limits assumed): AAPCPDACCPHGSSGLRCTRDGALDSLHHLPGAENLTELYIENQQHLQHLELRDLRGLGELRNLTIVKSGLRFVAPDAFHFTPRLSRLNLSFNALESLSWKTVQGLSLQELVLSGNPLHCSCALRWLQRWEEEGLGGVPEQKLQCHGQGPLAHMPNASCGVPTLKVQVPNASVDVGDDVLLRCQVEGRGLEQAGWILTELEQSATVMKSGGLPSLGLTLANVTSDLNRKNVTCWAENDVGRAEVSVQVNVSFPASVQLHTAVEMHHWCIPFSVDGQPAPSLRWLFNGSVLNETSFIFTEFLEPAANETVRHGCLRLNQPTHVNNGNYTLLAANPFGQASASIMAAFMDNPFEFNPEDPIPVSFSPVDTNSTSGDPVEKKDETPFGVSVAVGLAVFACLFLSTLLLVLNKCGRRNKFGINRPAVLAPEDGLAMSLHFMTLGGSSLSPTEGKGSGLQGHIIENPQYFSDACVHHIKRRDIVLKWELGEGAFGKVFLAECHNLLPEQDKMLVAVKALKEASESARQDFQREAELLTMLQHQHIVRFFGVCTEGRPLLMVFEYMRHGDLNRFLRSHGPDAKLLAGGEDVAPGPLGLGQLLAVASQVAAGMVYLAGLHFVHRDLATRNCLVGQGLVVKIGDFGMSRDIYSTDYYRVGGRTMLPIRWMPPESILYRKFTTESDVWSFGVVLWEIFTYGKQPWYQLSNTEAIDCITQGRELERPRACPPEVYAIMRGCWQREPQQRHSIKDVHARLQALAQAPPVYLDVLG
Tyrosine-protein kinase Srms (Homo sapiens), sequence (Q9H3Y6 whole entry, the tested form may be a part, canonical isoform): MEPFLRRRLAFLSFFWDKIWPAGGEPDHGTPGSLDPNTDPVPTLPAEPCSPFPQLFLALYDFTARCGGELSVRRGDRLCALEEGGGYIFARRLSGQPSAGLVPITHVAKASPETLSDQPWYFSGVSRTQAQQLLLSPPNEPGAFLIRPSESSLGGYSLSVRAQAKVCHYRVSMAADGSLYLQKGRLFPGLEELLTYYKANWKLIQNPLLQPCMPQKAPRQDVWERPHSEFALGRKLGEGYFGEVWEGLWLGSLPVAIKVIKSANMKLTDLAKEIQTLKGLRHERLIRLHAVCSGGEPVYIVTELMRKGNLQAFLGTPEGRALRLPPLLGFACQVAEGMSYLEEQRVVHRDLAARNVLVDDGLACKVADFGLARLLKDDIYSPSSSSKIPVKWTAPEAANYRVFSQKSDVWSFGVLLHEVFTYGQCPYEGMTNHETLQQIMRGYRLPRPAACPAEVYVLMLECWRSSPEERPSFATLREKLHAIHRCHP
Mitogen-activated protein kinase kinase kinase 10 (Homo sapiens), sequence (Q02779 whole entry, looked up, the tested form may be a part): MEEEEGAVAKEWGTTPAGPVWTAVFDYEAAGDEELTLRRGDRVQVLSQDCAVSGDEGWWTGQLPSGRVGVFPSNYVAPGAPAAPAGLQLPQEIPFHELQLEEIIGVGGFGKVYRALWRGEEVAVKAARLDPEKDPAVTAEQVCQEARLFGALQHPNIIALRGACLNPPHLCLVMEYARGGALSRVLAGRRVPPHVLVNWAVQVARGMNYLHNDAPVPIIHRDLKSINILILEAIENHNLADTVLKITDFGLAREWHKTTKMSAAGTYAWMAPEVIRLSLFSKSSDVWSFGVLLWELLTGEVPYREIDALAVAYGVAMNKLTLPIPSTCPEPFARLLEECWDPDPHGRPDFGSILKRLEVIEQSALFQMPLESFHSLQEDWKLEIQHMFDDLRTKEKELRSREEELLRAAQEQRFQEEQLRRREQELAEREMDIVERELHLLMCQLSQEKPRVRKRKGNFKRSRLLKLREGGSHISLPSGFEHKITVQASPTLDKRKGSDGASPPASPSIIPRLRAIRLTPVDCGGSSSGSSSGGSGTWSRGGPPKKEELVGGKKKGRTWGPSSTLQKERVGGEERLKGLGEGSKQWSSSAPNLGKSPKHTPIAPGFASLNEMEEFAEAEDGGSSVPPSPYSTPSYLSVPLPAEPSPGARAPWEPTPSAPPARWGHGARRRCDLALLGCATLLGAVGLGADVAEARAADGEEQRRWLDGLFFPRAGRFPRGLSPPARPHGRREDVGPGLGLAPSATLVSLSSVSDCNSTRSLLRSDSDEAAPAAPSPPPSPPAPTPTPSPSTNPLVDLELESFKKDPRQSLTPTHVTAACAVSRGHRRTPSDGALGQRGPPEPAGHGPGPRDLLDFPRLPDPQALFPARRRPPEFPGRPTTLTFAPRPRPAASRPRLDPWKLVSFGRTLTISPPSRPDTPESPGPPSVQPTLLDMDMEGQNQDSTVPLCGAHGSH
Angiopoietin-1 receptor (Homo sapiens), sequence (Q02763 whole entry, the tested form may be a part): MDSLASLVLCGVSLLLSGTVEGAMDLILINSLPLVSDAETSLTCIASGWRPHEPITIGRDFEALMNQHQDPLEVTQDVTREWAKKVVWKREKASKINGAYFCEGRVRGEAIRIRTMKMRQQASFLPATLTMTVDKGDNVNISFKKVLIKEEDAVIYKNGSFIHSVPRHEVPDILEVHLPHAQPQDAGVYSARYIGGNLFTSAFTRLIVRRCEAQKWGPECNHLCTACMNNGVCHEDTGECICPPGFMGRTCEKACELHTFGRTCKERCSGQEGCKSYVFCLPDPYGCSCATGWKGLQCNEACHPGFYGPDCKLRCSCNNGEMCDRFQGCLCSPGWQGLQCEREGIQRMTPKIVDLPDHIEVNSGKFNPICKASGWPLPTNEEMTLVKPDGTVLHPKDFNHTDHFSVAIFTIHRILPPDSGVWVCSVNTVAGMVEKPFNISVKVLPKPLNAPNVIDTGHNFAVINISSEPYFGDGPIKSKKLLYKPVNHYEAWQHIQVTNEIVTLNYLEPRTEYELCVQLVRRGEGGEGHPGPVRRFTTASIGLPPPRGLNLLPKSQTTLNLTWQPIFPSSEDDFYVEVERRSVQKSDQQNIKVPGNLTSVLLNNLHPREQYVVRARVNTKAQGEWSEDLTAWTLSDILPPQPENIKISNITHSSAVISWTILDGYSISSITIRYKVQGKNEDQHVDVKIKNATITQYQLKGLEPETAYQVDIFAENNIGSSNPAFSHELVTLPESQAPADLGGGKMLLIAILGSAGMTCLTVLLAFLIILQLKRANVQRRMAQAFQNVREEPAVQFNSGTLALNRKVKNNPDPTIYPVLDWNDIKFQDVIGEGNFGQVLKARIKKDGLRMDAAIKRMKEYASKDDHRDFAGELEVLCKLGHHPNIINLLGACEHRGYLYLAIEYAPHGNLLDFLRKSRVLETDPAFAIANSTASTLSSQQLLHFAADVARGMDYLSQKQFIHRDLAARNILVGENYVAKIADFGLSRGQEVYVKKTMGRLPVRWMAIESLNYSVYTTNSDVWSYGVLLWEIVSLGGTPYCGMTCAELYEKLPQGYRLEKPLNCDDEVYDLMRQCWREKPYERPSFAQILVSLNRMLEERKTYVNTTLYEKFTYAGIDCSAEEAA

C=CC(=O)Nc1cc(Nc2ncc(Cl)c(Nc3ccccc3S(=O)(=O)C(C)C)n2)c(OC)cc1N(C)CCN(C)C
Activity [1]: 2.3% | Activity [2]: 43% | Activity [3]: 6.5% | Activity [4]: 85% | Activity [5]: 80% | Activity [6]: 30% | Activity [7]: 21% | Activity [8]: 77% | Activity [9]: 73% | Activity [10]: 2.8% | Activity [11]: 9.4% | Activity [12]: 43% | Activity [13]: 100% | Activity [14]: 13% | Activity [15]: 96% | Activity [16]: 93% | Activity [17]: 20% | Activity [18]: 69% | Activity [19]: 1.6% | Activity at […], 10 µM (CYP2C19): 86% | Activity [20]: 98% | Activity [21]: 100% | Activity [22]: 41%
